Measurements collected from several papers.
Effect on: cell growth or viability

Cc1cc(C)cc(COc2cc3c(cc2OCc2cc(C)cc(C)c2)[C@H]2C[C@](O)(Cc4cn(Cc5ccc(-c6ccccc6)cc5)nn4)C[C@H](C)N2CC3)c1
IC50 (ASPC1; MTT): 703 nM

O=C1C(=Cc2ccccc2)CN(C(=O)c2ccc(C(=O)N3CC(=Cc4ccccc4)C(=O)C(=Cc4ccccc4)C3)cc2)CC1=Cc1ccccc1
IC50 (Molt4/C8): > 500000 nM

CC(C)=CCC[C@](C)(O)[C@H]1CC[C@]2(C)[C@@H]1[C@H](O)C[C@@H]1[C@@]3(C)CC[C@H](O[C@@H]4O[C@H](CO)[C@@H](O)[C@H](O)[C@H]4O[C@@H]4O[C@H](CO)[C@@H](O)[C@H](O)[C@H]4O)C(C)(C)[C@@H]3CC[C@]12C
IC50 (NCI-H358; MTT; 72 h): > 100000 nM

NCCCOc1cc(NC(=O)c2cc(OCCN)cc(C(=O)Nc3cc(OCCCN)c4ccccc4n3)n2)nc2ccccc12
IC50 (WI-38; ATP luminescence; 72 h): 10600 nM

Cc1cc(C)cc(COc2cc3c(cc2OCc2cc(C)cc(C)c2)[C@H]2C[C@](O)(Cc4cn(Cc5ccncc5)nn4)C[C@H](C)N2CC3)c1
IC50 (ASPC1; MTT): 525 nM

COc1ccc(CCc2cc(C(=O)c3cc(OC)c(OC)c(OC)c3)c(N)s2)cc1
IC50 (Molt4/C8): > 10000 nM

CCCCCCCCCc1ccc(C(=O)Nc2cc(C)ccc2C(=O)OC)cc1
IC50 (RPE): > 120000 nM

Cc1cc(C)cc(COc2cc3c(cc2OCc2cc(C)cc(C)c2)C2CC(O)(Cc4cn(CCC(=O)Nc5cccc6c5C(=O)N(C5CCC(=O)NC5=O)C6=O)nn4)CC(C)N2CC3)c1 (stereo not drawn)
IC50 (ASPC1; MTT): 3290 nM

Cc1ccc2[nH]c(=O)c3cc(C(=O)NCCCN(C)Cc4ccccc4)sc3c2c1
IC50 (HPAF-II; MTT; 24 h): 22400 nM

Nc1ccn([C@@H]2O[C@H](CO)[C@@H](O)C2(F)F)c(=O)n1
IC50 (ASPC1; MTT): 65 nM

Cc1cccc(-n2ncc(Br)c(Br)c2=O)c1
IC50 (NCI-H358; resazurin; 96 h): 210 nM

O=c1c(O)c(-c2cc(O)c(O)c(O)c2)oc2cc(O)cc(O)c12
IC50 (RT-4; ATP luminescence; 72 h): 72700 nM

COc1cc(C(=O)Nc2cc(OCCN3CCCC3)c3ccccc3n2)nc(C(=O)Nc2cc(OCCN3CCCC3)c3ccccc3n2)c1
IC50 (WI-38; ATP luminescence; 72 h): 3900 nM

Cc1nc(Nc2ncc(C(=O)Nc3c(C)cccc3Cl)s2)cc(N2CCN(CCO)CC2)n1
IC50 (ASPC1; MTT): 380 nM

C=C(C)C(=O)Nc1ccc(-c2c(-c3ccc(Oc4nccc(C)n4)c(F)c3)c3c(N)ncnc3n2C)cc1
IC50 (AN3-CA; ATP luminescence; 96 h): 13.7 nM

CN(C)CCOc1cc(NC(=O)c2cc(Cl)cc(C(=O)Nc3cc(OCCN(C)C)c4ccccc4n3)n2)nc2ccccc12
IC50 (WI-38; ATP luminescence; 72 h): 4000 nM

Cc1cc(C)cc(COc2cc3c(cc2OCc2cc(C)cc(C)c2)C2CC(O)(Cc4cn(CCCCCCOc5cccc6c5C(=O)N(C5CCC(=O)NC5=O)C6=O)nn4)CC(C)N2CC3)c1 (stereo not drawn)
IC50 (ASPC1; MTT): 880 nM

COc1cc(C(=O)Nc2cc(OC)c3ccccc3n2)nc(C(=O)Nc2cc(OC)c3ccccc3n2)c1
IC50 (WI-38; ATP luminescence; 72 h): > 40000 nM

O=c1c(O)c(-c2ccc(O)c(O)c2)oc2cc(O)cc(O)c12
IC50 (RT-4; ATP luminescence; 72 h): 92400 nM

Cc1cc(C)cc(COc2cc3c(cc2OCc2cc(C)cc(C)c2)[C@@H]2C[C@@](O)(Cc4cn(Cc5ccc(S(C)(=O)=O)cc5)nn4)C[C@@H](C)N2CC3)c1
IC50 (ASPC1; MTT): 513 nM

c1csc([I+]c2cccs2)c1
IC50 (LS174T; trypan blue; 48 h): ~2500 nM

O=C(Nc1cc(OCCN2CCCC2)c2ccccc2n1)c1cc(Cl)cc(C(=O)Nc2cc(OCCN3CCCC3)c3ccccc3n2)n1
IC50 (WI-38; ATP luminescence; 72 h): 13700 nM

CCN1C(=O)N(c2c(F)c(OC)cc(OC)c2F)Cc2cnc3[nH]c(CN4CCOCC4)cc3c21
IC50 (RT-4; ATP luminescence; 96 h): 5.03 nM

COc1cc(Nc2nc(CN)cc3c(-c4ccccc4)n[nH]c23)cc(OC)c1OC
IC50 (WI-38; MTS; 48 h): > 10000 nM

C#CCOc1cc(C(=O)Nc2cc(OCCCN)c3ccccc3n2)nc(C(=O)Nc2cc(OCCCN)c3ccccc3n2)c1
IC50 (WI-38; ATP luminescence; 72 h): 3500 nM

C/C=C/C(=O)Nc1ccc(Cn2cc(C[C@@]3(O)C[C@@H]4c5cc(OCc6cc(C)cc(C)c6)c(OCc6cc(C)cc(C)c6)cc5CCN4[C@@H](C)C3)nn2)cc1
IC50 (ASPC1; MTT): 553 nM

COc1ccc(C[C]2([Ti+2][C]3(Cc4ccc(OC)cc4)C=CC=C3)C=CC=C2)cc1.[Cl-].[Cl-]
IC50 (CAKI-1; XTT; 24 h): > 200000 nM

C=CC(=O)Nc1ccc(CCn2cc(C[C@@]3(O)C[C@@H]4c5cc(OCc6cc(C)cc(C)c6)c(OCc6cc(C)cc(C)c6)cc5CCN4[C@@H](C)C3)nn2)cc1
IC50 (ASPC1; MTT): 536 nM

COc1cc(C(=O)c2cc(C#Cc3ccc(C)cc3)sc2N)cc(OC)c1OC
IC50 (Molt4/C8): > 10000 nM

CCN1CCN(c2ccc(Nc3cc(N(C)C(=O)Nc4c(Cl)c(OC)cc(OC)c4Cl)ncn3)cc2)CC1
IC50 (RT-4; ATP luminescence; 96 h): 9.36 nM

CNc1nc2ccccc2n2c(-c3cccc(OC)c3)cnc12
IC50 (LS174T; neutral red; 96 h): 868 nM

CCN(CC)CCCCNc1ncc2cc(-c3cc(OC)cc(OC)c3)c(NC(=O)NC(C)(C)C)nc2n1
IC50 (RT-4; MTT; 5 days): 5 nM

CC(=O)C1=C(C)Nc2sc(C(=O)c3ccc(Cl)c(Cl)c3)c(N)c2C1c1cccnc1 (stereo not drawn)
IC50 (HMC3; imaging): 41900 nM

CC(C)c1n[nH]c2c(Nc3ccccc3)nc(CNCc3ccccc3)cc12
IC50 (WI-38; MTS; 48 h): 7000 nM

CC(C)C[C@H](NC(=O)[C@H](Cc1ccccc1)NC(=O)c1cnccn1)B(O)O
IC50 (EFM-192A; ATP luminescence): 6.9 nM

NCCCOc1cc(NC(=O)c2cc(Cl)cc(C(=O)Nc3cc(OCCCN)c4ccccc4n3)n2)nc2ccccc12
IC50 (WI-38; ATP luminescence; 72 h): 600 nM

C[C@H]1CNC(=O)c2cnn3ccc(nc23)N[C@H](C)c2cc(F)ccc2O1
IC50 (HCC827; MTT; 72 h): 430 nM

C=CC(=O)Nc1cc(Nc2nccc(-c3cn(C4CC4)c4ccccc34)n2)c(OC)cc1N(C)CCN(C)C
IC50 (HCC827; ATP luminescence; 72 h): 3.3 nM

NCc1cc2c(-c3ccccc3)n[nH]c2c(Nc2ccccc2)n1
IC50 (WI-38; MTS; 48 h): > 10000 nM

COc1cc(Nc2nccc(-c3cnn4nc(OC)ccc34)n2)cc(C(F)(F)F)c1
IC50 (HCC827; ATP luminescence): 970 nM

Cc1cc(C)cc(COc2cc3c(cc2OCc2cc(C)cc(C)c2)C2CC(O)(Cc4cn(CCCCCCNC(=O)CNc5ccc6c(c5)C(=O)N(C5CCC(=O)NC5=O)C6=O)nn4)CC(C)N2CC3)c1 (stereo not drawn)
IC50 (ASPC1; MTT): > 5000 nM

NCCOc1cc(NC(=O)c2cc(OCc3c[nH]nn3)cc(C(=O)Nc3cc(OCCN)c4ccccc4n3)n2)nc2ccccc12
IC50 (WI-38; ATP luminescence; 72 h): 39700 nM
